Measured values of several laboratories.
Lines come from different studies, so protocols differ.
Target: Myotonin-protein kinase (DMPK, Homo sapiens, UniProt Q09013)
Residues used in one study (Q09013 1-629): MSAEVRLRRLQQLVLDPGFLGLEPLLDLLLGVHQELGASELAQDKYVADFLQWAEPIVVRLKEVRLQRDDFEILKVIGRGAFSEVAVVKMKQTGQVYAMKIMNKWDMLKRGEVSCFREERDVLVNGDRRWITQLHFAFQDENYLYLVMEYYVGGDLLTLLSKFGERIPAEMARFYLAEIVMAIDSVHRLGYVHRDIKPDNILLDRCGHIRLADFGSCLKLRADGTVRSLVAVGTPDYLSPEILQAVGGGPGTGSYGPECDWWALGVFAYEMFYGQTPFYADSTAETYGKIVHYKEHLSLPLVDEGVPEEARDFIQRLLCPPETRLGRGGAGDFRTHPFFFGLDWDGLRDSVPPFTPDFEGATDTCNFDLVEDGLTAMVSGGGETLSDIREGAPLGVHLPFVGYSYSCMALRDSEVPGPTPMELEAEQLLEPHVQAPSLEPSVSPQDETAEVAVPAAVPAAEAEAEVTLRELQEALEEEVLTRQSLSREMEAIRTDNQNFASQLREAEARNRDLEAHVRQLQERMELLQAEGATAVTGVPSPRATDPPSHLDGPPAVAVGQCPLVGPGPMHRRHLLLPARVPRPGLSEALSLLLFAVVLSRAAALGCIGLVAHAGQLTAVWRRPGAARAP

Compound | test | setting | endpoint | result
Cn1cc(-c2cccc(N3CCc4c(sc5c4CC(C)(C)C5)C3=O)c2CO)cc(Nc2ccncn2)c1=O | enzyme activity, inhibitor | 1 µM | inhibition | -4%
C#Cc1n[nH]c2c(-c3cn([C@@H](C)c4ccccn4)c(=O)[nH]c3=O)cc(F)cc12 | enzyme activity, inhibitor | 0.1 µM | inhibition | 3.2%
Cc1nn(C)cc1-c1nc2c(N3CCN(Cc4ccc(Cl)cc4)CC3)c(Cl)cnc2[nH]1 | binding, competition with immobilised ligand | 1 µM | remaining binding | 100%
C#Cc1n[nH]c2c(-c3cn([C@@H](C)c4ccccc4)c(=O)[nH]c3=O)cc(F)cc12 | enzyme activity, inhibitor | 0.1 µM | inhibition | -4%
O=c1[nH]c2ccccc2n1C1CCN(Cc2ccc(-c3[nH]c4cc5ncnc5cc4nc3-c3ccccc3)cc2)CC1 | cell-free assay | 0.5 µM | remaining signal | 98%
Cn1cncc1[C@](O)(COc1ccc(C#N)cc1-c1ccc(OC(F)(F)F)cc1)c1ccc(C#N)cc1 | cell-free assay, competition with immobilised ligand | 1 µM | remaining binding | 98%
COc1ncccc1-c1cnn2ccc(N3CCN(C(=O)OC(C)C)CC3)nc12 | binding, competition with immobilised ligand | 1 µM | remaining binding | 98%
Cn1cc(-c2cc(F)cc(N3CCn4c(cc5c4CCCC5)C3=O)c2CO)cc(Nc2ccc(N3CCN(C4COC4)CC3)cn2)c1=O | enzyme activity, inhibitor | 0.1 µM | inhibition | -7%
Nc1ncc(-c2nc(N3CCOCC3)nc(N3CCOCC3)n2)c(C(F)F)n1 | binding, competition with immobilised ligand | 10 µM | remaining binding | 76%
CC(C)(C)c1cc(C=C(C#N)C#N)cc(Br)c1O | enzyme activity, inhibitor | 0.5 µM | remaining activity | 96.9%
